Screens: PubChem, several laboratories
NR2E3 ag-1: activates human NR2E3 receptor. CHO-S Gal4-NCOR/VP16-NR2E3 two-hybrid, luciferase. inhibition of corepressor binding, % at 3.98 µM. actives 0.35% (n = 360,000);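 active = inhibition above the mean of all tested compounds plus 3 SD, cut at about 70% in these data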;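 also: 0% = DMSO with NR2E3 transfected cells and 100% = cells lacking NR2E3 construct; higher means lower luciferase signal from less NR2E3 corepressor binding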
NR1D1 modulator: modulators of human Rev-erb alpha DNA binding; activity, % at 10 µM; actives 0.79% (n = 370,000); P20393; Rev-erbα–FITC-DNA binding, fluorescence polarization, 90 min;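 active = activity above about 14%, limit read from the data; passing the limit was not always enough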;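 also: 0% = DMSO wells with 35 nM protein and 100% = DMSO wells with 750 nM protein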
Target sequence (P20393 whole entry, looked up): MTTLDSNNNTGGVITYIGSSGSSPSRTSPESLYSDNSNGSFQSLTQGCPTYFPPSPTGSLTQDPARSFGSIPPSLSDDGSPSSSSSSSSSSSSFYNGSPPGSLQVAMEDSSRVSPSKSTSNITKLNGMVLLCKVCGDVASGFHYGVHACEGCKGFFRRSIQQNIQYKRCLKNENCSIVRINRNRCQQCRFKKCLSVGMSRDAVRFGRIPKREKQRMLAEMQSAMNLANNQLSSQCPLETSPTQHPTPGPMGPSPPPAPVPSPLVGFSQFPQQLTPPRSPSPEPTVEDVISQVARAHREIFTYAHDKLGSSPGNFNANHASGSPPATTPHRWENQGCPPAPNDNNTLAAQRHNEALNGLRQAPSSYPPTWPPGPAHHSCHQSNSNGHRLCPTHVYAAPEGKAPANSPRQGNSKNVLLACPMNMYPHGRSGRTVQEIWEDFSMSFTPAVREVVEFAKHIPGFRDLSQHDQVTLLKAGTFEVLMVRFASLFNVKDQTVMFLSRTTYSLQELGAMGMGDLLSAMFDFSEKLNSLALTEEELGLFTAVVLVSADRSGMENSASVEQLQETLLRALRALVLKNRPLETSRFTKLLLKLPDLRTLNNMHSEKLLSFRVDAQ
NR2E3 ag-2: NR2E3 (human) agonism; inhibition of corepressor binding, % at 4.78 µM; GST-NR2E3/biotin-RetCOR TR-FRET, 1536-well; AID 2300; actives 0.12% (n = 320,000); Q9Y5X4;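 active = percent inhibition above the cutoff of mean plus 3 SD of all tested compounds, set per screening campaign, cut at about 20% in these data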;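 also: 0% = DMSO wells and 100% = biotin wells as full block of FRET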
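system = GST-tagged NR2E3 plus biotinylated RetCOR corepressor | input = 1.35 nM GST-NR2E3 | also added = 7 nM biotin-RetCOR | schedule = 5 h incubation at 4 °C | measured by = TR-FRET with europium anti-GST and streptavidin-D2, 340 nm excitation | read-out = percent loss of FRET ratio relative to control wells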
PG9 binder: PG9 antibody binding by small molecule | AID 624416 | inhibition, % at 6.7 µM | actives 0.43% (n = 360,000) | TR-FRET gp120-PG9 antibody binding; in the data active = inhibition above about 8.5%
NR2E3 ag confirm: confirmation of human NR2E3 agonists; shares compounds with NR2E3 ag-1; CHO-S mammalian two-hybrid NR2E3-NCOR, luciferase luminescence; inhibition, % at 3.98 µM; actives 51% (n = 2,300); AID 624378;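 active = average inhibition above a cutoff equal to the mean inhibition of all tested compounds plus one SD, cut at about 70% in these data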;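 also: 0% = DMSO in NR2E3 cells and 100% = DMSO in cells lacking NR2E3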
VP16 counter: counter-screen for NR2E3 agonists: GAL4-VP16 reporter inhibitors. inhibition, % at 3.98 µM. actives 29% (n = 2,300). CHO-S GAL4-VP16 luciferase reporter, luminescence. AID 624379. shares compounds with NR2E3 ag-1;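 active = mean inhibition above a cutoff equal to the average over all tested compounds plus one standard deviation, cut at about 70% in these data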;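 also: luciferase from a UAS reporter driven by GAL4-VP16 transactivation; 0% = DMSO with VP16-transfected cells and 100% = DMSO with cells lacking VP16; higher means less reporter light so more repression of VP16 activity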
* hit, by the source's call. Most compounds without a hit are left out; they make up all but 1.4% or so of the library.

How did CCc1[nH]nc(C(=O)NC2CCCc3c2cnn3-c2cc(C)cc(C)c2)c1C (stereo unspecified) do in these assays?
NR2E3 ag-1: 61; NR1D1 modulator: -3; NR2E3 ag-2: 2; PG9 binder: 0; NR2E3 ag confirm: 54; VP16 counter: -8

What do the screens show for `O=C(Nc1nc2ncccn2c1-c1ccc(F)c(F)c1)c1ccccc1`?
NR1D1 modulator: -6

What do the screens show for `O=C(CCCN1C(=O)/C(=C/c2ccc3c(c2)OCO3)SC1=S)Nc1ccc(C(=O)O)cc1`?
NR2E3 ag-1: 51; NR1D1 modulator: 1; NR2E3 ag-2: 2; PG9 binder: -4; NR2E3 ag confirm: 34; VP16 counter: 64

What do the screens show for `O=C(NCc1cccnc1)/C(=C\c1ccc(-c2cccc(Cl)c2)o1)S(=O)(=O)c1ccccc1`?
NR2E3 ag-1: 91*; NR1D1 modulator: 1; NR2E3 ag-2: 2; PG9 binder: 0; NR2E3 ag confirm: 63; VP16 counter: -24

What do the screens show for `CC1(C(=O)Nc2cccc(C#N)c2)CCN1C(=O)Cc1ccc(-c2ccccc2)cc1` (stereo unspecified)?
NR2E3 ag-1: 91*; NR1D1 modulator: -4; PG9 binder: -1; NR2E3 ag confirm: 98*; VP16 counter: 90*

Results for Cc1cc(C(=O)CSc2ccc(F)cc2)cc(C)c1OC(=S)N(C)C ?
NR2E3 ag-1: 63; NR1D1 modulator: -2; NR2E3 ag-2: 2; PG9 binder: 0; NR2E3 ag confirm: 43; VP16 counter: 9

How did O=C(O)CSc1nnnn1-c1ccc2c(c1)OCCO2 do in these assays?
NR2E3 ag-1: -6; NR1D1 modulator: -5; NR2E3 ag-2: 3; PG9 binder: 1

How did O=C(Cn1cnnn1)N[C@@H]1C(=O)N2C(C(=O)O)=C(CSc3nncs3)CS[C@H]12 do in these assays?
NR1D1 modulator: -7

How did O[C@@H]1[C@@H](O)C=C2CCN3Cc4cc5c(cc4[C@H]1C23)OCO5 (stereo partly specified) do in these assays?
NR2E3 ag-1: 89*; NR1D1 modulator: 0; NR2E3 ag-2: 2; PG9 binder: 1; NR2E3 ag confirm: 92*; VP16 counter: 85*

How did COC(=O)[C@]12C[C@H](CC(=O)NCCc3ccccc3OC)C(=O)N(Cc3ccc4c(c3)OCO4)C1=C[C@H](C(C)C)O[C@@H]2C1CC1 do in these assays?
NR1D1 modulator: 3

Results for CCc1ccc(-c2nc(CSCC(=O)NCCCN3CCCC3=O)c(C)o2)cc1 ?
NR2E3 ag-1: 71*; NR1D1 modulator: 5; NR2E3 ag-2: 0; PG9 binder: 1; NR2E3 ag confirm: 90*; VP16 counter: 63

Results for CCCCOc1ncnc2c1[nH]c1ccc(F)cc12 ?
NR2E3 ag-1: 75*; NR1D1 modulator: 2; NR2E3 ag-2: -2; PG9 binder: -2; NR2E3 ag confirm: 97*; VP16 counter: 73*

How did COC(=O)c1ccc(C2C(C(=O)c3ccc(C)o3)=C(O)C(=O)N2c2cc(C)on2)cc1 (stereo unspecified) do in these assays?
NR2E3 ag-1: 6; NR1D1 modulator: -1; NR2E3 ag-2: 7; PG9 binder: 1

What do the screens show for `Cc1cccc(C)c1OCC(=O)OCC(=O)c1ccc2c(c1)NC(=O)CO2`?
NR2E3 ag-1: -3; NR1D1 modulator: 0; NR2E3 ag-2: 1; PG9 binder: -1

Results for COc1ccc(Cn2ccc3ccc(-c4ccc5ccn(C(=O)C6CCCCC6)c5c4)cc32)cc1 ?
NR1D1 modulator: 16

Results for C[C@@H](C(=O)Nc1ccc2c(c1)OCCO2)n1c(=O)[nH]c2ccccc2c1=O ?
NR2E3 ag-1: 61; NR1D1 modulator: 0; NR2E3 ag-2: -5; PG9 binder: 0; NR2E3 ag confirm: 42; VP16 counter: 2

How did Cc1ccc(OCc2cc(C(=O)NC3CCCCC3)no2)cn1 do in these assays?
NR2E3 ag-1: 83*; NR1D1 modulator: 4; NR2E3 ag-2: -1; PG9 binder: -1; NR2E3 ag confirm: 59; VP16 counter: 55

How did COCCCn1cc(CN2CC=CS2(=O)=O)nn1 do in these assays?
NR1D1 modulator: 2

Results for COc1cccc([C@@H]2NC(=O)C/C=C/[C@H](C)[C@H](c3cccc(OC)c3)NC(=O)C/C=C/[C@@H]2C)c1 ?
NR1D1 modulator: -2

How did COCC1CCN(C(=O)c2cc(COc3ccc4ncccc4c3)on2)CC1 do in these assays?
NR2E3 ag-1: 68; NR1D1 modulator: -3; NR2E3 ag-2: 4; PG9 binder: 0; NR2E3 ag confirm: 91*; VP16 counter: 75*

How did CC1(C)CC(=O)C=C(Nc2ccccc2NC(=O)c2cc(Cl)ccc2F)C1 do in these assays?
NR1D1 modulator: -5

Results for CC(=O)Nc1ccc(S(=O)(=O)Nc2nc3ccccc3nc2-n2ccc(=NC(=O)c3ccccc3)cc2)cc1 ?
NR2E3 ag-1: -33; NR1D1 modulator: 0; NR2E3 ag-2: -3; PG9 binder: 0

What do the screens show for `CCOc1cc2[nH]c(=S)n(Cc3ccc(C(=O)NCCCN(CC)CC)cc3)c(=O)c2cc1OCC`?
NR2E3 ag-1: 11; NR1D1 modulator: 3; NR2E3 ag-2: 2; PG9 binder: -1

Results for CSC(=Nc1ccccc1)N=C(SCc1ccccc1)N(C)C ?
NR2E3 ag-1: 86*; NR1D1 modulator: -1; PG9 binder: 2; NR2E3 ag confirm: 87*; VP16 counter: 53

What do the screens show for `Cc1c(-c2ccc(F)cc2)nc(N)c(C#N)c1-c1cccnc1`?
NR2E3 ag-1: -24; NR1D1 modulator: 0; NR2E3 ag-2: -1; PG9 binder: 2

What do the screens show for `COc1ccc([C@@]23Oc4cc(OC)cc(OC)c4[C@]2(O)[C@H](O)[C@H](C(=O)N(C)C)[C@H]3c2ccccc2)cc1`?
NR2E3 ag-1: 101*; NR1D1 modulator: -2; PG9 binder: -2; NR2E3 ag confirm: 98*; VP16 counter: 96*

What do the screens show for `CCc1ccc(NC(=O)c2ccc(F)c(S(=O)(=O)NCC3COc4ccccc4O3)c2)cc1` (stereo unspecified)?
NR2E3 ag-1: 57; NR1D1 modulator: 3; NR2E3 ag-2: -1; PG9 binder: -2; NR2E3 ag confirm: 55; VP16 counter: 46

Results for CCN(CC)S(=O)(=O)c1cccc(NC(=O)Nc2cccc(C(F)(F)F)c2)c1 ?
NR2E3 ag-1: 75*; NR1D1 modulator: 2; NR2E3 ag-2: -1; PG9 binder: -2; NR2E3 ag confirm: 65; VP16 counter: 53

Results for CSc1nc(N)nc(SCC(=O)c2ccccc2)c1C#N ?
NR2E3 ag-1: -65; NR1D1 modulator: 12; NR2E3 ag-2: 4; PG9 binder: 5

What do the screens show for `COc1cccc(-c2cc(C(C)=O)c3n(c2=O)CCC3)c1OC`?
NR1D1 modulator: -1

Results for CCCCN1CN2Cc3ccc(C)cc3C2CS1(=O)=O (stereo unspecified) ?
NR1D1 modulator: 8
